Assay results published in ChEMBL document CHEMBL4334489, “Asperpyridone A: An Unusual Pyridone Alkaloid Exerts Hypoglycemic Activity through the Insulin Signaling Pathway” (J Nat Prod, 2019).
Activity calls are given as the source filed them. The rule behind the calls is not given here.

Columns and labels:
[1] = test system: HepG2; assay: Effect on 2-NBDG uptake in insulin-resistant human HepG2 cells at 1000 uM pretreated with insulin for 24 hrs followed by compound addition incubated for 24 hrs and subsequent 2-NBDG measured after 30 mins by propidium iodide staining based flow cytometry analysis analysis (reference value: 65.4 %); format: functional
[2] = test system: HepG2; assay: Effect on 2-NBDG uptake in insulin-resistant human HepG2 cells at 750 uM pretreated with insulin for 24 hrs followed by compound addition incubated for 24 hrs and subsequent 2-NBDG measured after 30 mins by propidium iodide staining based flow cytometry analysis (reference value: 65.4 %); format: functional
[3] = test system: HepG2; assay: Effect on 2-NBDG uptake in insulin-resistant human HepG2 cells at 500 uM pretreated with insulin for 24 hrs followed by compound addition incubated for 24 hrs and subsequent 2-NBDG measured after 30 mins by propidium iodide staining based flow cytometry analysis (reference value: 65.4 %); format: functional
[4] = test system: HepG2; assay: Effect on 2-NBDG uptake in insulin-resistant human HepG2 cells at 50 uM pretreated with insulin for 24 hrs followed by compound addition incubated for 24 hrs and subsequent 2-NBDG measured after 30 mins by propidium iodide staining based flow cytometry analysis (reference value: 65.4 %); format: functional
[5] = test system: HepG2; assay: Increase in FGF21 gene expression in insulin-resistant human HepG2 cells using SYBR-green based qRT-PCR analysis; format: functional, cell-based
Procedure, shortened: (§1)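 HepG2 cells were made insulin-resistant with 0.1 units/mL insulin in serum-free DMEM for 24 h, then treated with compound at several doses (5–25 μM range) against a 1% DMSO vehicle control. Transcript levels of the target genes were quantified by qRT-PCR.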

[6] = test system: HepG2; assay: Effect on 2-NBDG uptake in insulin-resistant human HepG2 cells at 1 uM pretreated with insulin for 24 hrs followed by compound addition incubated for 24 hrs and subsequent 2-NBDG measured after 30 mins by propidium iodide staining based flow cytometry analysis (reference value: 33.4 %); format: functional
[7] = test system: HepG2; assay: Increase in FGF21 gene expression in insulin-resistant human HepG2 cells at 10 uM using SYBR-green based qRT-PCR analysis; format: functional, cell-based; procedure, shortened: as §1
[8] = test system: HepG2; assay: Effect on 2-NBDG uptake in insulin-resistant human HepG2 cells at 25 uM pretreated with insulin for 24 hrs followed by compound addition incubated for 24 hrs and subsequent 2-NBDG measured after 30 mins by propidium iodide staining based flow cytometry analysis (reference value: 33.4 %); format: functional
[9] = test system: HepG2; assay: Cytotoxicity against human HepG2 cells; format: cell-based
[10] = test system: HepG2; assay: Effect on 2-NBDG uptake in insulin-resistant human HepG2 cells at 0.2 uM pretreated with insulin for 24 hrs followed by compound addition incubated for 24 hrs and subsequent 2-NBDG measured after 30 mins by propidium iodide staining based flow cytometry analysis (reference value: 33.4 %); format: functional
[11] = test system: HepG2; assay: Effect on 2-NBDG uptake in insulin-resistant human HepG2 cells at 10 uM pretreated with insulin for 24 hrs followed by compound addition incubated for 24 hrs and subsequent 2-NBDG measured after 30 mins by propidium iodide staining based flow cytometry analysis (reference value: 33.4 %); format: functional
[12] = test system: BXPC-3; assay: Cytotoxicity against human BxPC3 cells; format: cell-based
[13] = test system: CT26; assay: Cytotoxicity against mouse CT26 cells; format: cell-based
[14] = test system: ASPC1; assay: Cytotoxicity against human AsPC1 cells; format: cell-based
[15] = test system: Panc02; assay: Cytotoxicity against mouse Panc02 cells; format: cell-based
[16] = test system: HepG2; assay: Antidiabetic activity in human HepG2 cells assessed as increase in glucose consumption at 50 uM by glucose oxidase method; format: functional, cell-based
Procedure, shortened: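 HepG2 cells grown in DMEM with 10% FBS and 1% penicillin/streptomycin at 37 °C under 5% CO2. Cells were treated with 50 μM test compound or 0.1% DMSO vehicle. Glucose remaining in the culture supernatant was measured with a glucose oxidase–peroxidase kit.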

[17] = test system: HepG2; assay: Increase in PCK2 gene expression in insulin-resistant human HepG2 cells at 10 uM using SYBR-green based qRT-PCR analysis; format: functional, cell-based

Compound	Activity [1] [%]	Activity [2] [%]	Activity [3] [%]	Activity [4] [%]	Activity [5]	Activity [6] [%]	Activity [7]	Activity [8] [%]	Activity [9]	Activity [10] [%]	Activity [11] [%]	Activity [12]	Activity [13]	Activity [14]	Activity [15]	Activity [16]	Activity [17]
CN(C)C(=N)NC(=N)N [METFORMIN]	45.6	46.1	42.5	31.9	–	–	–	–	–	–	–	–	–	–	–	–	–
COn1ccc2c(c1=O)[C@H]1[C@@H](C[C@H](C)C[C@@H]1C)[C@H](C)O2	–	–	–	–	Dose-dependent effect	47.5	Active	46.9	Non-Toxic	45.1	53.6	Non-Toxic	Non-Toxic	Non-Toxic	Non-Toxic	Active	Active
